Test results as given in ChEMBL document CHEMBL5506013, “Mitochondria-Selective Dicationic Small-Molecule Ligand Targeting G-Quadruplex Structures for Human Colorectal Cancer Therapy” (J Med Chem, 2024).
The source made the active and inactive calls. The rule behind the calls is not given here.

Tests used:
Quadruplex DNA [1] = test: Binding affinity to mito 29 G4 DNA (unknown origin) assessed as dissociation constant measured upto 150 secs by isothermal titration calorimetry assay; assay type: nucleic-acid assay; conditions: time <= 150.0 sec
HCT-116 [2] = test: Induction of ROS production in human HCT-116 cells assessed as upregulation of ROS level measured after 48 hrs by mito-sox staining based analysis; assay type: functional, cell-based; conditions: dose <= 4.0 µM
[3] = Drug localization in endoplasmic reticulum of living human HCT-116 cells assessed as colocalization at 4 uM incubated for 1 hr by ER-tracker blue staining based analysis; assay type: ADME, subcellular; conditions: hct-116, 1 h
In short: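 Live HCT116 cells co-stained with ligand and ER-Tracker Blue. Colocalization assessed by confocal imaging.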

HCT-116 [4] = test: Downregulation of ATP6 mRNA level in human HCT-116 cells at 0 to 4 uM measured after 48 hrs by qRT-PCR analysis; assay type: functional, cell-based; conditions: dose 0-4 µM
MDA-MB-231 = test: Antiproliferative activity against human MDA-MB-231 cells measured after 48 hrs by MTT assay; assay type: functional, cell-based; conditions: MDA-MB-231, 48 h
In short: (§1)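 Cells exposed to the ligands for 48 h. Viability was read by MTT, and the IC50 was derived from the response.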

HCT-116 [5] = test: Antitumor activity against human HCT-116 cells xenografted in Balb/c nude mouse model assessed as induction of apoptosis at 5 mg/kg, iv administered every two days for 16 days by TUNEL staining based analysis; assay type: functional, organism-based; conditions: time 16.0 day
In short: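 Tumours came from HCT116-xenografted male Balb/c nude mice given 5 mg/kg i.v. every two days, or PBS, for 16 days. Tumour tissue sections were stained by TUNEL for apoptosis and by Ki67 immunofluorescence for proliferation, then compared with the control group.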

HCT-116 [6] = test: Downregulation of ND2 mRNA level in human HCT-116 cells at 0 to 4 uM measured after 48 hrs by qRT-PCR analysis; assay type: functional, cell-based; conditions: dose 0-4 µM
DNA = test: Binding affinity to HP19 DNA (non-G4 DNA) (unknown origin) assessed as increase in fluorescence intensity by fluorescence spectrophotometric analysis; assay type: nucleic-acid assay
In short: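 Oligonucleotides were pre-annealed at 95 °C for 10 min, then cooled slowly. Ligand (5 uM) was mixed with 20 uM DNA in buffer. Emission was collected over 550–800 nm, and enhancement was taken at 650 nm as F/F0.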

Quadruplex DNA [7] = test: Binding affinity to Mito 0.5-16 G4 DNA (unknown origin) assessed as change in melting temperature at 5 uM by circular dichroism spectroscopic analysis; assay type: nucleic-acid assay
HFF-1 = test: Downregulation of ND2 mRNA level in human HFF-1 cells at 0 to 4 uM measured after 48 hrs by qRT-PCR analysis; assay type: functional, cell-based; conditions: dose 0-4 µM
HCT-116 [8] = test: Downregulation of ND4 protein level in human HCT-116 cells at upto 4 uM incubated for 48 hrs by Western blot analysis; assay type: functional, cell-based
HCT-116 [9] = test: Downregulation of COX2 protein level in human HCT-116 cells at upto 4 uM incubated for 48 hrs by Western blot analysis; assay type: functional, cell-based
[10] = Drug localization in human HCT-116 cells by measuring red foci at 4 uM incubated for 1 hr in presence of MitoPDS by hoechst33342 staining based analysis; assay type: ADME, cell-based; conditions: hct-116, 1 h
In short: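 Pretreatment of live HCT116 cells: FCCP 1 uM for 20 min, cyclosporin A 1 uM for 24 h, DMOG 100 uM for 24 h, or MitoPDS at several concentrations for 3 h (applied after dye loading). Cells loaded with ligand 4 uM (excitation 488 nm) for 1 h and Hoechst33342 1 uM for 30 min. Red foci counted by confocal imaging in 100 cells. Mean ± SEM, t test.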

HCT-116 [11] = test: Inhibition of cell proliferation in human HCT-116 cells at upto 4 uM measured after 7 days by colony formation assay; assay type: functional, cell-based; conditions: time 7.0 day
In short: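 Colony formation: HCT116 cells treated for 7 days at 0, 1, 2 or 4 uM, colonies counted and quantified; mean ± SD.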

HCT-116 [12] = test: Downregulation of ND5 mRNA level in human HCT-116 cells at 0 to 4 uM measured after 48 hrs by qRT-PCR analysis; assay type: functional, cell-based; conditions: dose 0-4 µM
HepG2 = test: Antiproliferative activity against human HepG2 cells measured after 48 hrs by MTT assay; assay type: functional, cell-based; conditions: HepG2, 48 h; in short: as §1
Quadruplex DNA [13] = test: Binding affinity to Mito 81 G4 DNA (unknown origin) assessed as change in melting temperature at 5 uM by circular dichroism spectroscopic analysis; assay type: nucleic-acid assay
HCT-116 [14] = test: Downregulation of mitochondrial respiratory chain complex II level in human HCT-116 cells at upto 4 uM measured after 48 hrs by Western blot analysis; assay type: functional, cell-based
HCT-116 [15] = test: Antiproliferative activity against human HCT-116 cells measured after 48 hrs by MTT assay; assay type: functional, cell-based; conditions: HCT-116, 48 h; in short: as §1
HCT-116 [16] = test: Downregulation of mitochondrial respiratory chain complex I level in human HCT-116 cells at upto 4 uM measured after 48 hrs by Western blot analysis; assay type: functional, cell-based
[17] = Toxicity in BALB/c nude mouse assessed as effect on spleen at 5 mg/kg, iv measured after 16 hrs post injection by H and E staining based analysis; assay type: organism-based; conditions: in vivo
[18] = Toxicity in BALB/c nude mouse assessed as change in mean red blood cell hemoglobin concentration at 5 mg/kg, iv administered every two days for 16 days; assay type: organism-based; conditions: in vivo, 384 h, time 16 day
In short: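 HCT116 xenograft-bearing male Balb/c nude mice (6/group) dosed iv at 5 mg/kg every two days or with PBS. Whole blood collected at sacrifice on day 16 for hematology parameters.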

HCT-116 [19] = test: Downregulation of ND2 gene expression in human HCT-116 cells at 0 to 4 uM measured after 48 hrs by q-PCR analysis; assay type: functional, cell-based; conditions: dose 0-4 µM
HCT-116 [20] = test: Upregulation of p21 level in human HCT-116 cells at upto 4 uM measured after 72 hrs by Western blot analysis; assay type: functional, cell-based
In short: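 HCT116 cells exposed to the ligand at 0–4 µM for 72 h. Lysates were immunoblotted for p21 together with Lamin B1, p53, p16 and γ-H2A.x, with β-actin as the loading reference.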

HCT-116 [21] = test: Induction of mitochondrial permeability transition pore opening in human HCT-116 cells measured after 48 hrs by calcein-AM staining based assay; assay type: functional, cell-based; conditions: dose <= 4.0 µM
HCT-116 [22] = test: Induction of cell cycle arrest in human HCT-116 cells assessed as accumulation of cells at G0/G1 phase measured after 72 hrs by PI staining based flow cytometry analysis; assay type: functional; conditions: dose 1-4 µM
In short: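 HCT116 cells treated at 0-4 uM for 72 h. Cell-cycle distribution measured by flow cytometry and G0/G1 percentage recorded.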

HCT-116 [23] = test: Induction of apoptosis in human HCT-116 cells at upto 4 uM measured after 72 hrs by annexin V-BUV396 and 7-AAD staining based flow cytometry analysis (reference value: 2.64%); assay type: functional; conditions: up to 4 µM
In short: (§2)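 HCT116 cells treated at 0-4 uM for 72 h, stained with Annexin V-BUV396 and 7-AAD, and the apoptotic fraction quantified by flow cytometry.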

HCT-116 [24] = test: Induction of apoptosis in human HCT-116 cells measured after 72 hrs by annexin V-BUV396 and 7-AAD staining based flow cytometry analysis; assay type: functional, cell-based; conditions: dose <= 4.0 µM; in short: as §2
Quadruplex DNA [25] = test: Binding affinity to mito 0.5-15 G4 DNA (unknown origin) assessed as dissociation constant measured upto 150 secs by isothermal titration calorimetry assay; assay type: nucleic-acid assay
HCT-116 [26] = test: Downregulation of ND1 mRNA level in human HCT-116 cells at 0 to 4 uM measured after 48 hrs by qRT-PCR analysis; assay type: functional, cell-based; conditions: dose 0-4 µM

- Activity (Quadruplex DNA [1]): inactive
- Drug uptake [3]: Not Active
- IC50 (MDA-MB-231): 34.6 µM
- Activity (DNA): inactive
- ΔTm (Quadruplex DNA [7]): 16.5 °C
- Drug uptake [10]: Not Active
- IC50 (HepG2): > 40 µM
- ΔTm (Quadruplex DNA [13]): 3.6 °C
- IC50 (HCT-116 [15]): 3.4 µM
- Kd (Quadruplex DNA [25]): 0.06 µM
Compound: C(=C\c1ccc2ccccc2[n+]1CCCCCCCC[n+]1c(/C=C/c2ccc(N3CCCCC3)cc2)ccc2ccccc21)/c1ccc(N2CCCCC2)cc1.[I-].[I-]
- Activity (HCT-116 [2]): Dose-Dependent Effect
- Activity (HCT-116 [4]): Active
- Activity (HCT-116 [5]): Active
- Activity (HCT-116 [6]): Active
- Activity (HFF-1): Active
- Activity (HCT-116 [8]): Active
- Activity (HCT-116 [9]): Active
- inhibition (HCT-116 [11]): Active
- Activity (HCT-116 [12]): Active
- Activity (HCT-116 [14]): Active
- Activity (HCT-116 [16]): Active
- Activity [17]: Non-Toxic
- Activity [18]: Non-Toxic
- Activity (HCT-116 [19]): Active
- Activity (HCT-116 [20]): Active
- Activity (HCT-116 [21]): Dose-Dependent Effect
- Activity (HCT-116 [22]): Dose-Dependent Effect
- Activity (HCT-116 [23]): 27.4%
- Activity (HCT-116 [24]): Dose-Dependent Effect
- Activity (HCT-116 [26]): Active
